How the values were obtained:
[1] = Selectivity index, ratio of CC50 for human RD cells to EC50 for Enterovirus A71 BrCr infected in human RD cells; type: toxicity, cell-based; settings: read-out: Ratio CC50/EC50
Summary of the method: (§1)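 RD cells seeded in 96-well plates; next day serial compound dilutions plus virus at low MOI added. Incubation at 37 °C, 5% CO₂ until full CPE in untreated infected controls (3 days). CC50 from uninfected treated cells in the same setup; SI = CC50/EC50.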

Enterovirus A71 [2] = assay: Antiviral activity against Enterovirus A 71 BrCr infected in human RD cells assessed as reduction in viral RNA level at 20 uM administered at onset of infection measured 8 hrs post-infection by RT-qPCR analysis relative to control; type: functional, strain BRCR; parameters: scale not given: the % may be the effect or the level left
Enterovirus A71 [3] = assay: Antiviral activity against Enterovirus A 71 BrCr infected in human RD cells assessed as reduction in viral RNA level at 20 uM preincubated for 1 hr followed by viral infection and measured 8 hrs post-infection by RT-qPCR analysis relative to control; type: functional, strain BRCR; parameters: scale not given: the % may be the effect or the level left
Summary of the method: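 RD cells grown to confluence; compound at 20 μM in 2% FBS medium added 1 h before or 1, 2, 4 h after EV-A71 BrCr infection (MOI 1). Pirodavir 20 μM as entry-inhibitor reference; infected untreated cells as controls. At 8 h post-infection, intracellular RNA isolated and viral RNA quantified by RT-qPCR.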

Enterovirus A71 [4] = assay: Antiviral activity against Enterovirus A 71 BrCr infected in human RD cells assessed as reduction in virus-induced cytopathic effect preincubated for 1 day followed by viral infection and measured after 3 days by MTS/PMS method; type: functional, organism-based; settings: strain BRCR
Summary of the method: as §1, with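 “days). Viability read by MTS/PMS; EC50 as 50% inhibition of virus-induced death from dose-response curves.” for “days).”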

[5] = Selectivity ratio of EC50 for Enterovirus A 71 BrCr infected in human RD cells to EC50 for Enterovirus A 71 genotype C4 TW/1956/05 infected in human RD cells; type: functional
[6] = Selectivity ratio of EC50 for Enterovirus A 71 BrCr infected in human RD cells to EC50 for Enterovirus A 71 genotype B2 11316 infected in human RD cells; type: functional
[7] = Selectivity index, ratio of CC50 for human MT4 cells to EC50 for HIV1 NL4.3 infected in human MT4 cells; type: toxicity, cell-based; settings: read-out: Ratio CC50/EC50
Summary of the method: (§2)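 MT-4 cells (RPMI-1640, 10% FCS, 1% L-glutamine) pre-incubated 30 min at 37 °C with compound, then infected with HIV-1 NL4.3 or HIV-2 ROD according to stock TCID50. After 5 days, CPE scored microscopically and viability read by MTS/PES at A490 to derive EC50; cytotoxicity measured by MTS/PES at 5 days in the same cells. SI = CC50/EC50. Mean ± S.D. of at least 3 experiments.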

Enterovirus A71 [8] = assay: Antiviral activity against Enterovirus A71 genotype C2 H08300 461812 infected in human RD cells assessed as reduction in virus-induced cytopathic effect preincubated for 1 day followed by viral infection and measured after 3 days by MTS/PMS method; type: functional, organism-based; settings: Enterovirus A, genotype C2 H08300 461812, RD; summary of the method: as §1
Enterovirus A71 [9] = assay: Antiviral activity against Enterovirus A71 genotype B2 11316 infected in human RD cells assessed as reduction in virus-induced cytopathic effect preincubated for 1 day followed by viral infection and measured after 3 days by MTS/PMS method; type: functional, organism-based; settings: Enterovirus A, genotype B2 11316, RD; summary of the method: as §1
Enterovirus A71 [10] = assay: Antiviral activity against Enterovirus A71 genotype C2 H08300 461812 infected in human RD cells assessed as reduction in virus-induced cell death preincubated for 1 day followed by viral infection and measured after 3 days by microscopic analysis; type: functional; parameters: scale not given: the % may be the effect or the level left
Summary of the method: (§3)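 RD cells were seeded in 96-well plates and infected the next day at low MOI, with serial compound dilutions added at the same time. Plates were incubated at 37 °C, 5% CO2 for 3 days, until untreated infected controls died. Cell death was quantified by MTS/PMS and EC50 calculated from dose-response curves. Values come from more than 2 dose-response curves across more than 1 experiment, with microscopic quality control.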

[11] = Selectivity index, ratio of CC50 for human MT4 cells to EC50 for HIV-1 NL4.3 infected in human MT4 cells
Enterovirus A71 [12] = assay: Antiviral activity against Enterovirus A 71 BrCr infected in human RD cells assessed as reduction in virus-induced cell death preincubated for 1 day followed by viral infection and measured after 3 days by microscopic analysis; type: functional, strain BRCR; parameters: scale not given: the % may be the effect or the level left; summary of the method: as §3
Enterovirus A71 [13] = assay: Antiviral activity against Enterovirus A71 genotype B2 11316 infected in human RD cells assessed as reduction in virus-induced cell death preincubated for 1 day followed by viral infection and measured after 3 days by microscopic analysis; type: functional; parameters: scale not given: the % may be the effect or the level left; summary of the method: as §3
Enterovirus A71 [14] = assay: Antiviral activity against Enterovirus A71 genotype B5 TW/70902/08 infected in human RD cells assessed as reduction in virus-induced cell death preincubated for 1 day followed by viral infection and measured after 3 days by […]; type: functional; parameters: scale not given: the % may be the effect or the level left; summary of the method: as §3
RD [15] = assay: Cytotoxicity against human RD cells assessed as adverse effect on cell; type: cell-based
[16] = system: Human immunodeficiency virus 2; assay: Antiviral activity against HIV-2 ROD infected in human MT4 cells assessed as reduction in virus-induced cytopathic effect preincubated for 30 mins followed by viral infection and measured after 5 days by MTS assay; settings: Human immunodeficiency virus 2, ISOLATE ROD
Enterovirus A71 [17] = assay: Antiviral activity against Enterovirus A71 genotype C4 TW/1956/05 infected in human RD cells assessed as reduction in virus-induced cytopathic effect preincubated for 1 day followed by viral infection and measured after 3 days by MTS/PMS method; type: functional, organism-based; settings: Enterovirus A, genotype C4 TW/1956/05, RD; summary of the method: as §1
[18] = system: Human immunodeficiency virus 1; assay: Antiviral activity against HIV1 NL4.3 infected in human MT4 cells assessed as reduction in virus-induced cytopathic effect preincubated for 30 mins followed by viral infection and measured after 5 days by MTS assay; type: functional, organism-based; settings: Human immunodeficiency virus 1, NL4.3, MT4
Enterovirus A71 [19] = assay: Antiviral activity against Enterovirus A71 genotype C4 TW/1956/05 infected in human RD cells assessed as reduction in virus-induced cell death preincubated for 1 day followed by viral infection and measured after 3 days by microscopic analysis; type: functional; parameters: scale not given: the % may be the effect or the level left; summary of the method: as §3
RD [20] = assay: Cytotoxicity against human RD cells assessed as induction of cell morphological changes; type: cell-based
[21] = Cytotoxicity against human MT4 cells assessed as reduction in cell viability measured after 5 days by MTS/PES assay; type: cell-based; summary of the method: as §2
Enterovirus A71 [22] = assay: Antiviral activity against Enterovirus A71 genotype B5 TW/70902/08 infected in human RD cells assessed as reduction in virus-induced cytopathic effect preincubated for 1 day followed by viral infection and measured after 3 days by MTS/PMS method; type: functional, organism-based; settings: Enterovirus A, genotype B5 TW/70902/08, RD; summary of the method: as §1
Enterovirus A71 [23] = assay: Antiviral activity against Enterovirus A 71 BrCr harboring VP1 P246S mutant infected in human RD cells assessed as reduction in virus-induced cytopathic effect preincubated for 1 day followed by viral infection and measured after 3 days by MTS/PMS method; type: functional, organism-based, strain BRCR
Enterovirus A71 [24] = assay: Antiviral activity against Enterovirus A 71 BrCr harboring VP1 S184T/P246S mutant infected in human RD cells assessed as reduction in virus-induced cytopathic effect preincubated for 1 day followed by viral infection and measured after 3 days by MTS/PMS method; type: functional, organism-based, strain BRCR
Enterovirus A71 [25] = assay: Antiviral activity against Enterovirus A 71 BrCr harboring VP1 S184T mutant infected in human RD cells assessed as reduction in virus-induced cytopathic effect preincubated for 1 day followed by viral infection and measured after 3 days by MTS/PMS method; type: functional, organism-based, strain BRCR

CCOC(=O)c1ccc(OCCC2CCN(c3ccc(C)nn3)CC2)cc1 [PIRODAVIR] showed a selectivity ratio [1] of over 333, an Activity (Enterovirus A71 [2]) of 100% and an Activity (Enterovirus A71 [3]) of 100%. It also gave an EC50 (Enterovirus A71 [4]) of 300 nM and an EC90 (Enterovirus A71 [4]) of 600 nM.
In the case of O=C(CCOCC(COCCC(=O)NC(Cc1c(-c2cccc(C(=O)O)c2)[nH]c2ccccc12)C(=O)O)(COCCC(=O)NC(Cc1c(-c2cccc(C(=O)O)c2)[nH]c2ccccc12)C(=O)O)COCCC(=O)NC(Cc1c(-c2cccc(C(=O)O)c2)[nH]c2ccccc12)C(=O)O)NC(Cc1c(-c2cccc(C(=O)O)c2)[nH]c2ccccc12)C(=O)O (configuration not stated), the “Ratio EC50” value [5] is reported as 88, the “Ratio EC50” value [6] is reported as 4 and the selectivity ratio [7] is reported as over 50. The EC50 (Enterovirus A71 [8]) was 7.3 nM, the EC50 (Enterovirus A71 [9]) was 52 nM and the Activity (Enterovirus A71 [10]) was 100%. It also gave a selectivity ratio [11] of over 50, an Activity (Enterovirus A71 [12]) of 100% and a selectivity ratio [1] of over 336. For the same compound, the Activity (Enterovirus A71 [13]) was 100%, the Activity (Enterovirus A71 [14]) was 100% and the Activity (RD [15]) was “Non-Toxic”. For the same compound, the EC50 [16] was 760 nM, the EC50 (Enterovirus A71 [17]) was 2 nM and the EC50 [18] was 2000 nM. The Activity (Enterovirus A71 [19]) was 100%, the Activity (RD [20]) was “Non-Toxic” and the CC50 at 120 h [21] was over 100000 nM. For the same compound, the EC50 (Enterovirus A71 [22]) was 18 nM, the EC50 (Enterovirus A71 [4]) was 175 to 190 nM and the EC90 (Enterovirus A71 [4]) was 300 nM.
In the case of O=C(CCC(CCC(=O)N[C@H](Cc1c[nH]c2ccccc12)C(=O)O)(CCC(=O)N[C@H](Cc1c[nH]c2ccccc12)C(=O)O)NC(=O)CCOCC(COCCC(=O)NC(CCC(=O)N[C@H](Cc1c[nH]c2ccccc12)C(=O)O)(CCC(=O)N[C@H](Cc1c[nH]c2ccccc12)C(=O)O)CCC(=O)N[C@H](Cc1c[nH]c2ccccc12)C(=O)O)(COCCC(=O)NC(CCC(=O)N[C@H](Cc1c[nH]c2ccccc12)C(=O)O)(CCC(=O)N[C@H](Cc1c[nH]c2ccccc12)C(=O)O)CCC(=O)N[C@H](Cc1c[nH]c2ccccc12)C(=O)O)COCCC(=O)NC(CCC(=O)N[C@H](Cc1c[nH]c2ccccc12)C(=O)O)(CCC(=O)N[C@H](Cc1c[nH]c2ccccc12)C(=O)O)CCC(=O)N[C@H](Cc1c[nH]c2ccccc12)C(=O)O)N[C@H](Cc1c[nH]c2ccccc12)C(=O)O, the EC50 (Enterovirus A71 [23]) is reported as 4710 nM, the selectivity ratio [7] is reported as over 43 and the EC50 (Enterovirus A71 [8]) is reported as 1.1 nM. The EC50 (Enterovirus A71 [9]) was 0.4 nM, the Activity (Enterovirus A71 [10]) was 100% and the selectivity ratio [11] was over 43. It also gave an Activity (Enterovirus A71 [12]) of 100%, an Activity (Enterovirus A71 [13]) of 100% and an Activity (Enterovirus A71 [14]) of 100%. For the same compound, the Activity (RD [15]) was “Non-Toxic”, the EC50 (Enterovirus A71 [24]) was 8930 nM and the EC50 [16] was 6600 nM. The EC50 (Enterovirus A71 [25]) was 1990 nM, the EC50 (Enterovirus A71 [17]) was 0.2 nM and the EC50 [18] was 2300 nM. The Activity (Enterovirus A71 [19]) was 100%, the Activity (RD [20]) was “Non-Toxic” and the CC50 at 120 h [21] was over 100000 nM. For the same compound, the EC50 (Enterovirus A71 [22]) was 0.2 nM, the EC50 (Enterovirus A71 [4]) was 280 to 300 nM and the EC90 (Enterovirus A71 [4]) was 500 nM.

Reference: ChEMBL document CHEMBL4321868, “Scaffold Simplification Strategy Leads to a Novel Generation of Dual Human Immunodeficiency Virus and Enterovirus-A71 Entry Inhibitors” (J Med Chem, 2020)
